The list is not random: actives were taken first. Their share in the collection is about 2%.
ARNT TACC3 PPI – ARNT/TACC3 interaction disruption; Q9Y6A5; AlphaScreen His-ARNT PAS-B/GST-TACC3 binding, luminescence; TACC3 fragment carries E629A point mutation; inhibition, % at 9.99 µM; 390,000 compounds, 0.66% hits; AID 623870;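 active = mean inhibition of replicates at least 50% and at least half of replicates each reaching 50%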
NSD2 inh – blocks human histone methyltransferase NSD2; O96028; NSD2 peptide methylation, AlphaScreen, 120 min; inhibition, % at 12.5 µM; 310,000 compounds, 0.54% hits; in the data active = inhibition above about 50%
SR-BI DiI inh – blocks mouse SR-BI lipid uptake from DiI-HDL; Q61009; ldlA[mSR-BI] CHO cells, DiI-HDL uptake fluorescence, 3 h; inhibition, % at 12.5 µM; 320,000 compounds, 0.96% hits; AID 488896;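 active = mean replicate inhibition of at least 70% and a set share of replicates each scoring 70 or more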
Target sequence (Q61009 whole entry, looked up): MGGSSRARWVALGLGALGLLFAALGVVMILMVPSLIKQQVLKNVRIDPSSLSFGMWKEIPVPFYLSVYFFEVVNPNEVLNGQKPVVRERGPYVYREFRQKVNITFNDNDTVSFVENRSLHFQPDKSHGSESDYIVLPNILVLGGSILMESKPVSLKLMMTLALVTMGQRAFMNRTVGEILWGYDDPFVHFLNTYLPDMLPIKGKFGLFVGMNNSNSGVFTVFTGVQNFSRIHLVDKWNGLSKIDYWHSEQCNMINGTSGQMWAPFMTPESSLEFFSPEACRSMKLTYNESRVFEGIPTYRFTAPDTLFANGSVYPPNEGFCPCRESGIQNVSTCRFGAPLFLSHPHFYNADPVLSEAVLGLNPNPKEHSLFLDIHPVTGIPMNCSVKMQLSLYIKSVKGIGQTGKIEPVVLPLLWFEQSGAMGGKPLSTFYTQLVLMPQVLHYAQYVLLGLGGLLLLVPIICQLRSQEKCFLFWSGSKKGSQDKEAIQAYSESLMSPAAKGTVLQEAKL
SR-BI uptake up – SR-BI HDL lipid transfer activation | AID 504775 | CHO ldlA[mSR-BI] cells, DiI-HDL uptake fluorescence, 3 h; 100 = double the neutral-control signal | activation, % at 12.5 µM | 320,000 compounds, 0.096% hits;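 active = mean replicate activation of at least 60% and every replicate at or above 60%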
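material = CHO ldlA[mSR-BI] cells | medium = Ham's F12 with 0.5% BSA, HEPES 25 mM, pH 7.4 | reagent = fluorescent DiI-HDL, 10 µg/mL final | compound dosing = single-point compound dose | incubation = 3 h, 37 °C | measured by = bottom-read fluorescence, 550/595 nm | measure = HDL uptake via cellular fluorescence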
HGIII-sPLA2 inh – Blocks human group III sPLA2 activity. 370,000 compounds, 0.56% hits. QFRET BODIPY PC-A2 liposome hydrolysis, fluorescence. AID 743126. inhibition, % at 12.2 µM;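 active = inhibition above mean plus 3 SD of compounds lying within the high and low control bounds, cut at about 19% in these data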
XiGFP reactiv – activators of X-chromosome reactivation in mouse fibroblasts; XiGFP mouse fibroblasts, % GFP-positive cells imaging, 3 d; cells co-treated with 5-aza-dC sensitizer; scaled so ellipticine positive control = 100%; activation, % at 7.58 µM; 360,000 compounds, 0.055% hits; AID 743238;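 active = mean normalized replicate activation at least 10% and every replicate at or above 10%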
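Material: XiGFP fibroblasts, SV40-immortalized. Buffer or medium: DMEM plus 5-aza-dC sensitizer. Compound: single concentration per compound, delivered by pin transfer. Times: 3 days compound exposure. Controls: ellipticine 6 µM.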
Alpha artifact – interferes with AlphaScreen signal, flagging NSD2 false positives. shares compounds with NSD2 inh. AlphaScreen artifact counterscreen, preloaded methylated H4 peptide. AC35, µM (titrated, usually from 10 µM). 1,500 compounds, 9.4% hits; call rule not given here
A number is an active result; 0 = inactive; - = no result shown.

SMILES	ARNT TACC3 PPI	NSD2 inh	SR-BI DiI inh	SR-BI uptake up	HGIII-sPLA2 inh	XiGFP reactiv	Alpha artifact
N#Cc1ccccc1OCC(=O)OCC(=O)N1CCN(C(=O)c2ccco2)CC1	0	57	0	0	0	0	0
CC(C)c1ccc(NC(=S)N2CCCC(c3ccc(F)cc3)=N2)cc1	0	60	0	0	0	0	0
Cc1ccc(-c2csc3nc(CN(C)Cc4ccccc4)[nH]c(=O)c23)cc1	0	60	0	0	0	0	0
Cn1c(=O)cc2c3c(c(N4CCCCC4)ccc31)C(=O)c1ccccc1-2	-	71	-	-	0	0	7.8µM
CCOc1ccc2nc(SCC(=O)NCc3ccco3)sc2c1	0	129	0	0	0	-	0
CNCCC1Sc2ccccc2Oc2ccccc21 (configuration not stated)	-	100	0	0	0	0	0
O=C(C[C@@H]1CC[C@H]2[C@@H](COC[C@@H](O)CN2CC2CCOCC2)O1)NCC1CC1	0	-	-	-	-	0	-
CCOC(=O)c1cc(NC(=O)CN2CCCC2)cc(C(=O)OCC)c1	0	96	-	-	0	0	0
Nc1ccc2c(c1)OCCOCCOCCOCCOCCO2	0	64	0	0	0	0	0
CC1CCN(C(=O)C2COc3ccccc3O2)CC1 (configuration not stated)	-	0	0	0	0	0	-
O=C(COc1ccc(F)cc1)Nc1nc(-c2ccccn2)cs1	0	0	0	0	0	0	-
COC(=O)[C@]12C[C@H](CC(=O)N3CCOCC3)C(=O)N(Cc3ccccc3)C1=C[C@H](COCc1ccccc1)O[C@@H]2C	-	-	-	-	0	-	-
CN(C)c1[nH]c(=O)c(C#N)c2c1CCN2Cc1ccccc1	0	0	0	0	0	-	-
COc1ccc(C(O)c2nc(-c3ccncc3)cs2)cc1 (configuration not stated)	-	0	-	-	0	0	-
COC(=O)C1CCN(C2=C(NS(=O)(=O)c3ccc(Cl)cc3)C(=O)c3ccccc3C2=O)CC1	0	62	0	0	0	0	7.8µM
O=C(N/N=C/c1ccc(Br)s1)c1ccccc1[N+](=O)[O-]	0	0	0	0	0	-	-
COc1ccc(OC)c(N(CC(=O)NCc2cccnc2)S(C)(=O)=O)c1	0	0	0	0	0	-	-
CCOc1ccc(C(=O)Nc2ccccc2N2CCOCC2)cc1	0	0	0	0	0	-	-
CCCN(CCC)CCCNC(=O)c1cn(CC)c2ccc(S(=O)(=O)N3CCc4ccccc4C3)cc2c1=O	0	50	-	-	0	0	0
N#Cc1c(NC(=O)c2ccncc2)sc2c1CCC2	0	57	0	0	-	-	0
CCN(c1ccccc1)S(=O)(=O)c1ccc(C(=O)NC2CCCCC2)cc1	-	0	-	-	0	0	-
CN1C(=O)c2cc(NC(=O)C3CCC3)ccc2OC[C@@H]2O[C@H](CC(=O)NCC3CCCCC3)CC[C@@H]21	-	-	-	-	-	0	-
CC1CCC2C(C1)c1sc(=O)[nH]c1SC2(C)C (configuration not stated)	0	111	0	0	0	-	0
C[C@H](CO)N1C[C@H](C)[C@H](CN(C)Cc2ccc(C(F)(F)F)cc2)OCCCC[C@H](C)Oc2ccc(NC(=O)CCC(F)(F)F)cc2C1=O	0	-	-	-	-	0	-
Cc1noc(C)c1S(=O)(=O)N(C)C[C@@H]1OCCCC[C@@H](C)Oc2ccc(NS(=O)(=O)c3ccc(F)cc3)cc2C(=O)N([C@@H](C)CO)C[C@@H]1C	0	-	-	-	-	0	-
O=C(OCc1cc(=O)oc2cc(O)ccc12)c1cc(S(=O)(=O)N2CCOCC2)ccc1F	0	0	0	0	0	0	-
C[C@@H]1CN([C@@H](C)CO)C(=O)c2cc(NS(C)(=O)=O)ccc2O[C@@H]1CN(C)C(=O)Nc1ccc2c(c1)OCO2	-	-	-	-	-	0	-
O=C(NCc1ccc(F)cc1)C1CCCN1S(=O)(=O)c1ccccc1C(F)(F)F (configuration not stated)	0	137	0	0	0	0	0
O=C(O)c1ccccc1SCc1nc2ccccn2c1Br	0	0	-	-	0	0	-
NC(=O)C1CCN(C2=C(NS(=O)(=O)c3ccc(Cl)cc3)C(=O)c3ccccc3C2=O)CC1	0	77	-	-	0	0	0
